Here are results for six molecules from ChEMBL document CHEMBL3102784, “Salicylanilide diethyl phosphates: synthesis, antimicrobial activity and cytotoxicity” (Bioorg Med Chem, 2014).

Holding throughout (type): functional
Assay [1] relates to Mycobacterium tuberculosis. In words: Antimycobacterial activity against isoniazid, rifamycin and streptomycin-resistant Mycobacterium tuberculosis 9449/2006 after 21 days. The following applies: 9449/2006, 504 h. In a few lines:
(§1)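 Drug-resistant M. tuberculosis strains (MDR, one XDR), inoculum dilution 10^3. MIC by micromethod in Šula's semisynthetic medium at 37 °C, compounds in DMSO, concentration series as for the drug-susceptible strain. Read after 14 and 21 days.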

The test system of assay [2] is Mycobacterium tuberculosis. In words: Antimycobacterial activity against isoniazid, rifamycin, streptomycin, ethambutol and ofloxacin, clofazimine-resistant Mycobacterium tuberculosis Praha 4 after 21 days. The following applies: Praha 4, 504 h. Put shortly: as §1
The test system of assay [3] is Mycobacterium tuberculosis. Kind of assay: Antimycobacterial activity against isoniazid, rifamycin, streptomycin, ethambutol and clofazimine-resistant Mycobacterium tuberculosis Praha 1 after 21 days. The following applies: Praha 1, 504 h. In a few lines: as §1
The subject of assay [4] is Mycobacterium tuberculosis. Kind of assay: Antimycobacterial activity against isoniazid, rifampicin, rifabutin, streptomycin and ethambutol-resistant Mycobacterium tuberculosis 234/2005 after 21 days. The following applies: 234/2005, 504 h. In a few lines: as §1
Assay [5] concerns Mycobacterium tuberculosis. Kind of assay: Antimycobacterial activity against isoniazid, rifamycin, streptomycin, ethambutol and clofazimine-resistant Mycobacterium tuberculosis Praha 1 after 14 days. The following applies: Praha 1, 336 h. In a few lines: as §1
The subject of assay [6] is Mycobacterium tuberculosis. Kind of assay: Antimycobacterial activity against isoniazid, rifampicin, rifabutin, streptomycin and ethambutol-resistant Mycobacterium tuberculosis 234/2005 after 14 days. The following applies: 234/2005, 336 h. Put shortly: as §1
The subject of assay [7] is Mycobacterium tuberculosis. Kind of assay: Antimycobacterial activity against isoniazid, rifamycin, streptomycin, ethambutol, clofazimine, ofloxacin, gentamicin and amikacin-resistant Mycobacterium tuberculosis Praha 131 after 21 days. The following applies: Praha 131, 504 h. In a few lines:
as §1

The test system of assay [8] is Mycobacterium tuberculosis. Kind of assay: Antimycobacterial activity against isoniazid, rifamycin and streptomycin-resistant Mycobacterium tuberculosis 9449/2006 after 14 days. The following applies: 9449/2006, 336 h. In a few lines: as §1
The subject of assay [9] is Mycobacterium tuberculosis. In words: Antimycobacterial activity against isoniazid, rifamycin, streptomycin, ethambutol and ofloxacin, clofazimine-resistant Mycobacterium tuberculosis Praha 4 after 14 days. The following applies: Praha 4, 336 h. Put shortly:
as §1

For assay [10], the system named is Mycobacterium tuberculosis. In words: Antimycobacterial activity against isoniazid, rifamycin, streptomycin, ethambutol, clofazimine, ofloxacin, gentamicin and amikacin-resistant Mycobacterium tuberculosis Praha 131 after 14 days. The following applies: Praha 131, 336 h. Put shortly: as §1

In brackets after ≈: the same amount, converted by molar mass.

As a reminder, the MIC is the lowest concentration that inhibits growth of the organism. On to `CCOP(=O)(OCC)Oc1cc(Cl)ccc1C(=O)Nc1ccc(C(F)(F)F)cc1`, for which the MIC in assay [1], in [2], in assay [3], in assay [4], in assay [5] and in assay [6] was 1 µM (≈ 0.452 µg/mL) in each case. Besides, the MIC in assay [7], in assay [8], in [9] and in assay [10] was 1 µM (≈ 0.452 µg/mL) in each case.
As for `CCOP(=O)(OCC)Oc1ccc(Br)cc1C(=O)Nc1ccc(Cl)c(Cl)c1`, the minimal inhibitory concentration (MIC) in [1], in assay [2], in [3], in assay [4], in [5] and in assay [6] was 1 µM (≈ 0.497 µg/mL) in each case. Further, the minimal inhibitory concentration (MIC) in [7], in [8], in [9] and in assay [10] was 1 µM (≈ 0.497 µg/mL) each time.
Regarding `CCOP(=O)(OCC)Oc1ccc(Br)cc1C(=O)Nc1ccc(C(F)(F)F)cc1`, the minimal inhibitory concentration (MIC) in assay [1], in assay [2], in assay [3], in assay [4], in assay [5] and in assay [6] was 1 µM (≈ 0.496 µg/mL) each time. Besides, the MIC in assay [7], in [8], in [9] and in assay [10] was 1 µM (≈ 0.496 µg/mL) each time.
In the case of `CCOP(=O)(OCC)Oc1ccc(Cl)cc1C(=O)Nc1ccc(Cl)c(Cl)c1`, the MIC in assay [1], in [2], in assay [3], in assay [4], in assay [5] and in [6] was 1 µM (≈ 0.453 µg/mL) each time. Moreover, the minimal inhibitory concentration (MIC) in assay [7], in assay [8], in assay [9] and in assay [10] was 1 µM (≈ 0.453 µg/mL) in each case.
Consider `CCOP(=O)(OCC)Oc1ccc(Cl)cc1C(=O)Nc1ccc(C(F)(F)F)cc1`, for which the MIC in assay [1], in assay [2], in assay [3], in assay [4], in assay [5] and in assay [6] was 1 µM (≈ 0.452 µg/mL) each time. The MIC in assay [7], in [8], in [9] and in assay [10] was 1 µM (≈ 0.452 µg/mL) throughout.
Take `NNC(=O)c1ccncc1` [ISONIAZID]: the minimal inhibitory concentration (MIC) in [1], in assay [2], in [3], in assay [4], in assay [5] and in assay [6] was 16 µM (≈ 2.19 µg/mL) each time. Also, the MIC in assay [7], in assay [8], in assay [9] and in assay [10] was 16 µM (≈ 2.19 µg/mL) throughout.
